Screening results deposited in PubChem BioAssay by The Scripps Research Institute Molecular Screening Center.
Hits are enriched below; roughly 1.2% of the tested compounds scored in any of these assays.
PP1 inh: PP1-alpha phosphatase inhibitors, primary screen, counter-screen for PP5 inhibitor project, biochemical, fluorescence, OMFP substrate, single point; Serine/threonine-protein phosphatase PP1-alpha catalytic subunit (Homo sapiens), P62136; purified PP1alpha; inhibition, % at 6.7 µM; actives 0.9% (n = 320,000);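 active = inhibition above the mean inhibition of all tested compounds plus 3 SD, computed separately for each screening campaign, cut at about 15% in these data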
procasp3 activ: activators of human procaspase-3 D3A mutant, primary screen, biochemical, absorbance, PC-3 D3A mutant, single concentration. actives 0.11% (n = 330,000). recombinant procaspase-3 D3A, Ac-DEVD-pNA absorbance 405 nm. Caspase-3 (Homo sapiens), P42574. activation, % at 8.5 µM. AID 463141, 2010;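 active = activation above the mean of all tested compounds plus 3 SD, cut at about 21% in these data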
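Assay system: Autoprocessing-dead procaspase-3 D3A mutant enzyme; also added: Ac-DEVD-pNA; doses: one concentration, 8.5 µM nominal, 0.8% DMSO; times: 1 h compound preincubation, 2 h substrate hydrolysis at 25 °C; technique: 405 nm absorbance of p-nitroaniline, reads at 0 and 120 min; measure: % activation between DMSO and enzyme-spiked controls; repeats: single replicate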
procasp7 counter: procaspase-7 activators, primary screen, counter-screen for procaspase-3 activator project, biochemical, absorbance, HTS, human; activation, % at 8.5 µM; AID 463210, 2010; recombinant procaspase-7, Ac-DEVD-pNA absorbance 405 nm; D23A/D198A/D206A triple mutant, cannot self-cleave; scale: DMSO 0, 5 µM enzyme 100; actives 0.093% (n = 330,000);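 active = percent activation above the screen-wide mean plus 3 SD, cut at about 25% in these data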
Target sequence (P55210 whole entry D23A/D198A/D206A): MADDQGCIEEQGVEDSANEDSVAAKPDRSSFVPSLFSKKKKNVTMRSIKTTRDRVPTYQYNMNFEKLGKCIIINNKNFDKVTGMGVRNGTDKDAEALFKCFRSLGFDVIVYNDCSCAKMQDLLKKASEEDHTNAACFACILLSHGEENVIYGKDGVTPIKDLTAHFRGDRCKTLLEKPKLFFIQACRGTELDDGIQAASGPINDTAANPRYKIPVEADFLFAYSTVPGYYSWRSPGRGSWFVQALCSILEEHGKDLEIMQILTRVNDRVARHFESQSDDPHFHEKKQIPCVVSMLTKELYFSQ
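Test system: Procaspase-7 triple mutant (PC-7 D3A). Also added: Ac-DEVD-pNA substrate, 400 µM as added. Schedule: 1 h enzyme–compound preincubation and 2 h substrate reaction, both 25 °C. Signal: p-Nitroaniline absorbance at 405 nm, read at 0 and 120 min. Control set: low DMSO alone, high DMSO plus 5 µM PC-7.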
PP5 primary: PP5 phosphatase inhibitors, primary screen, biochemical, fluorescence; purified PP5c, OMFP substrate fluorescence; inhibition, % at 6.7 µM; actives 0.18% (n = 320,000);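 active = inhibition above the campaign's mean inhibition across all tested compounds plus 3 SD, cut at about 9.5% in these data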
PP1 inh confirm: PP1 phosphatase inhibitors, confirmation, biochemical, fluorescence, OMFP substrate, triplicate. shares compounds with PP1 inh. purified PP1alpha. inhibition, % at 6.7 µM. actives 52% (n = 1,900). AID 2358, 2010;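 active = mean PP1 inhibition above a set limit taken from the earlier primary screen, cut at about 15% in these data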
PP5 counter: PP5 phosphatase inhibition by PP1 hits, confirmation, counter-screen for PP1 inhibitor project, biochemical, fluorescence, triplicate. inhibition, % at 6.7 µM. actives 4% (n = 1,900). shares compounds with PP1 inh. purified PP5c, OMFP fluorescence;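 active = mean PP5 inhibition over triplicate wells above about 9.5% taken from the earlier PP1 screen, limit read from the data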
procasp7 triplic: procaspase-7 activators, counter-screen for procaspase-3 activator project, biochemical, absorbance, triplicate, human; shares compounds with procasp3 activ; recombinant procaspase-7, Ac-DEVD-pNA absorbance; asp23/198/206-to-Ala mutant, cannot self-cleave; activation, % at 8.5 µM; 210 tested, under 10 active;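 active = mean activation above a set limit taken from an earlier procaspase-7 screen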
proCasp3 confirm: activators of human procaspase-3 D3A mutant, confirmation, biochemical, absorbance, PC-3 D3A mutant, triplicate | actives 10% (n = 210) | recombinant PC-3 D3A, Ac-DEVD-pNA absorbance 405 nm; 100% is higher-enzyme control | activation, % at 8.5 µM | shares compounds with procasp3 activ | AID 488954, 2010;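 active = mean activation above a set limit carried over from the earlier primary screen, cut at about 22% in these data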
PC3 dual counter: procaspase-3 activators, counter-screen for dual procaspase-3/7 activator project, biochemical, absorbance, PC-3 D3A mutant, human; recombinant PC-3 D3A, Ac-DEVD-pNA absorbance 405 nm; aspartates 9, 28, 175 changed to alanine; 100% = enzyme control; AID 493114, 2011; 290 tested, under 10 active; shares compounds with procasp7 counter; activation, % at 8.5 µM;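 active = mean percent activation across triplicates above a set limit taken from the earlier primary procaspase-3 screen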
PC7 dual conf: activation of procaspase-7 enzyme – biochemical, absorbance, human, dual procaspase-3/-7 activator project, confirmation; shares compounds with procasp7 counter; recombinant procaspase-7, Ac-DEVD-pNA absorbance 405 nm; D23A/D198A/D206A mutant that cannot self-cleave; activation, % at 8.5 µM; 290 tested, under 10 active;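 active = mean activation above a set limit carried over from the earlier primary screen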
Of the large screens only hits and unclear results are named; the others gave an inactive call (follow-up assays come after a bar, where shown).

COc1ccc(-n2c(C)nc3cc(C(=O)N4CCC5(CC4)OCCO5)ccc32)cc1	none
O=C(NCc1ccccc1)c1cccn(Cc2ccccc2)c1=O	none
CCC(C)NC(=O)c1c(N)n(Cc2ccc3c(c2)OCO3)c2nc3ccccc3nc12 (stereo not drawn)	procasp3 activ 69.8 | procasp7 triplic inactive | proCasp3 confirm inactive
O=[N+]([O-])NC1=NCN(Cc2ccco2)CN1Cc1ccco1	none
CCCNc1oc(-c2cccc3ccccc23)nc1C#N	procasp3 activ 33.0, procasp7 counter 32.1 | PC3 dual counter inactive | PC7 dual conf inactive
CC(=O)Nc1ccccc1C(=O)OCC(=O)c1ccc2c(c1)OCCO2	none
COC1C(OC(=O)c2ccc(C)[nH]2)C(O)C(Oc2ccc3c(O)c(NC(=O)c4ccc(O)c(CC=C(C)C)c4)c(=O)oc3c2Cl)OC1(C)C (stereo not drawn)	PP1 inh 24.5 | PP1 inh confirm 16.8 | PP5 counter inactive
COC(=O)C1=C(c2cccc(OCc3ccccc3)c2)C[C@@H]2CC[C@H]1N2C(=O)NCc1ccc2[nH]ccc2c1	none
O=C(c1cc(C(=O)NCc2ccccc2)c(=O)n(Cc2ccccc2)c1)c1cc(Cl)ccc1O	PP1 inh 18.3 | PP1 inh confirm 16.3 | PP5 counter inactive
CCC(C)OC(=O)c1c(N)n(Cc2cccs2)c2nc3ccccc3nc12 (stereo not drawn)	procasp3 activ 22.5 | procasp7 triplic inactive | proCasp3 confirm inactive
COc1ccc(-c2nc3ccc(C(=O)N4CCC5(CC4)OCCO5)cc3nc2-c2ccc(OC)cc2)cc1	procasp3 activ 29.8, procasp7 counter 51.8 | PC3 dual counter inactive | PC7 dual conf inactive
C=CCn1c(O)c(C(C)=O)c(=O)[nH]c1=O (tested in a mixture with another compound)	none
Nc1c(C(=O)OCc2ccccc2)c2nc3ccccc3nc2n1Cc1cccs1	none
O=C(Cn1cc(C(=O)c2ccccc2F)c2ccccc21)NC1CC1	none
CC(C)CCNC(=O)c1c(N)n(CC2CCCO2)c2nc3ccccc3nc12 (stereo not drawn)	procasp3 activ 24.7 | procasp7 triplic inactive | proCasp3 confirm inactive
CCN(CC)C(=O)c1ccc(NC(=O)C2=C(C)OCCS2)cc1	none
